Measured values collected from several papers.
Each line is one published result; the experiments were not run side by side. pIC50: −log10 of the molar value. Values after ≈ are worked out from the molar mass of the structure shown.
Organism: Staphylococcus aureus

Compound | read-out | method | strain | concentration | time | measurement | result
CO/N=C(\C(=O)N[C@@H]1C(=O)N2C(C(=O)O)=C(CSC(=O)c3ccco3)CS[C@H]12)c1csc(N)n1 | microbial killing | – | ATCC25923 | – | 18 h | MBC | 2 mg/L
CN[C@H](CC(C)C)C(=O)N[C@H]1C(=O)N[C@@H](CC(N)=O)C(=O)N[C@H]2C(=O)N[C@H]3C(=O)N[C@H](C(=O)N[C@H](C(=O)O)c4cc(O)cc(O)c4-c4cc3ccc4O)[C@H](O)c3ccc(c(Cl)c3)Oc3cc2cc(c3O[C@@H]2O[C@H](CO)[C@@H](O)[C@H](O)[C@H]2O[C@H]2C[C@](C)(N)[C@H](O)[C@H](C)O2)Oc2ccc(cc2Cl)[C@H]1O | microbial killing | – | ATCC25904 | – | – | MBC | 1.95 mg/L (≈ 1.35 µM)
CC(O)CSc1nnc(Cn2cnc3c2c(=O)n(C)c(=O)n3C)n1-c1ccccc1 (stereo not drawn) | microbial growth | disc diffusion | – | 25 µg/disc | – | inhibition zone | 12.7 mm
CN[C@H](CC(C)C)C(=O)N[C@H]1C(=O)N[C@@H](CC(N)=O)C(=O)N[C@H]2C(=O)N[C@H]3C(=O)N[C@H](C(=O)N[C@H](C(=O)O)c4cc(O)cc(O)c4-c4cc3ccc4O)[C@H](O)c3ccc(c(Cl)c3)Oc3cc2cc(c3O[C@@H]2O[C@H](CO)[C@@H](O)[C@H](O)[C@H]2O[C@H]2C[C@](C)(N)[C@H](O)[C@H](C)O2)Oc2ccc(cc2Cl)[C@H]1O | microbial growth | – | ATCC29213 | – | 24 h | pIC50 | 5.67
CN[C@H](CC(C)C)C(=O)N[C@H]1C(=O)N[C@@H](CC(N)=O)C(=O)N[C@H]2C(=O)N[C@H]3C(=O)N[C@H](C(=O)N[C@H](C(=O)O)c4cc(O)cc(O)c4-c4cc3ccc4O)[C@H](O)c3ccc(c(Cl)c3)Oc3cc2cc(c3O[C@@H]2O[C@H](CO)[C@@H](O)[C@H](O)[C@H]2O[C@H]2C[C@](C)(N)[C@H](O)[C@H](C)O2)Oc2ccc(cc2Cl)[C@H]1O | microbial killing | – | ATCC25923 | – | 18 h | MBC | 2 mg/L (≈ 1.38 µM)
Cc1ccc(-c2nnc(SCC(C)O)n2-c2ccccc2)cc1 (stereo not drawn) | microbial growth | disc diffusion | – | 25 µg/disc | – | inhibition zone | 10 mm
O=c1c(O)c(-c2ccc(O)c(O)c2)oc2cc(O)cc(O)c12 | microbial growth | – | ATCC29213 | – | 24 h | pIC50 | < 4.00
C=C/C=C(\C)CC[C@H]1C[C@@H](O)CC(=O)O1 | microbial growth | broth dilution | ATCC6538P | – | – | MIC | 256 mg/L (≈ 1220 µM)
O=C(O)c1cn(C2CC2)c2cc(N3CCNCC3)c(F)cc2c1=O | microbial growth | disc diffusion | – | 100 µg/mL | 24 h | inhibition zone | 0 mm
C[C@H]1COc2c(N3CCN(C)CC3)c(F)cc3c(=O)c(C(=O)O)cn1c23 | microbial killing | – | ATCC25904 | – | – | MBC | 0.09 mg/L (≈ 0.249 µM)
CN(C)[C@@H]1C(O)=C(C(N)=O)C(=O)[C@@]2(O)C(O)=C3C(=O)c4c(O)cccc4[C@@](C)(O)[C@H]3C[C@@H]12 | microbial growth | disc diffusion | – | 100 µg/mL | 24 h | inhibition zone | 25 mm
CC(O)CSc1nnc(COc2ccc(Cl)cc2Br)n1-c1ccccc1 (stereo not drawn) | microbial growth | disc diffusion | – | 25 µg/disc | – | inhibition zone | 19.3 mm
